Read-outs that look alike come from different tables or passages of the source. Marks after values point to notes of the source that are not given here.
Columns and labels:
[1] = tested on: canine MM cells (M1, M5, M2, M3, and Jones); experiment: MTS viability assay, 72h, canine MM cell lines; format: cell-based; settings: canine MM cells in vitro, single agent
canine MM cell = settings: cited from earlier work
[2] = tested on: human cutaneous melanoma cells (WM3311, WM2032, WM853–2 and WM858); experiment: MTS viability assay, 72h, human cutaneous melanoma cell lines; format: cell-based
[3] = tested on: Ras/MAPK and PI3K/Akt/mTOR signal transduction targets; format: cell-based, canine; settings: for target inhibition in vitro (western blot): trametinib 10 nM, sapanisertib 40 nM, 4 and 24h, M1, M5 and Jones
Summary of the method: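 Cell lysates were immunoblotted for p-AKT, p-S6 and p-ERK (pathway activation) and for cyclin D1, cyclin B1, Bim, Bcl-xl, Mcl-1 and p-Bad.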

[4] = Preliminary dose range study in mice with canine M1 or M5 MM xenografts; format: in vivo; settings: daily 3.0 mg/Kg, oral
[5] = format: in vivo, mice; settings: for Liver hepatocelluar vacuolation, numbers of animals / Renal tubules scattered isolated necrosis and regeneration, numbers of animals / Renal tubules zonal cortical degeneration/necrosis, numbers of animals / Spleen red and white pulp hypocellularity, numbers of animals / Spleen lymphocytolysis, numbers of animals / Spleen lymphoid and hematopoietic hyperplasia, numbers of animals / Bone marrow hypocellularity, numbers of animals: n = 5
Summary of the method: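 Non-tumor-bearing female nu/nu nude mice (n=5 per group) were dosed by oral gavage in 0.5% HPMC/0.2% Tween for 21 days. […] Bone marrow, kidney, spleen, liver and other organs were fixed for histopathology. Animals per lesion were counted and graded minimal/moderate/severe. Blood was taken into EDTA for complete counts before removal.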

[6] = tested on: p-ERK, p-AKT, p-S6 and p-4E-BP1 in M1 or M5 canine MM xenografts; experiment: Drug target modulation in vivo in tumor xenografts; set-up: species or system mice; settings: three consecutive days; for p-ERK level in tumors: sapanisertib 2.0 mg/Kg or trametinib 5.0 mg/Kg oral
Summary of the method: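 Female nu/nu athymic nude mice, 6–8 weeks old, received 1×10⁶ M1 or M5 cells s.c. in the flank and were randomized at 75–150 mm³ (five per group). […] Tumor lysates went to western blot and fixed sections to H&E plus p-ERK/p-S6 IHC.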

[7] = tested on: M1-derived metastatic subline; experiment: Tail vein injection metastasis study; format: in vivo, mice; settings: trametinib 5.0 mg/Kg daily, sapanisertib 2.0 mg/Kg three times a week, four-week treatment
[8] = Single administration plasma pharmacokinetics in tumor-bearing mice; format: in vivo; settings: mouse plasma
Summary of the method: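 Plasma and tumor were taken from two mice per group per timepoint over 2–48 h. Validated LC-MS/MS was used; sapanisertib was read by MRM m/z 310.2→268.1, calibrated 1–1000 ng/mL. Noncompartmental analysis for destructive sampling gave Cmax, T1/2 and AUC to last timepoint, with AUC error by Bailer's method.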

[9] = tested on: M1 or M5 canine MM subcutaneous xenografts; settings: oral 5.0 mg/Kg trametinib or 2.0 mg/Kg sapanisertib EOD for 3 weeks, single agents
mTOR = settings: ATP-competitive mTOR selective inhibitor; ref https://adisinsight.springer.com/drugs/800030541; https://drugs.ncats.io/substance/JGH0DF1U03#activemoieties; cited from earlier work
[10] = patients receiving the clinically approved dose of 2 mg trametinib; cited from earlier work
[11] = sapanisertib 2mg/kg daily, no lesion
[12] = sapanisertib 2mg/kg daily, severity + minimal
[13] = sapanisertib 2mg/kg daily, severity ++ moderate
[14] = sapanisertib 2mg/kg daily, severity +++ severe
[15] = sapanisertib 2mg/kg every other day, no lesion
[16] = sapanisertib 2mg/kg every other day, severity + minimal

## Nc1ccc(-c2ccc3ncc4ccc(=O)n(-c5cccc(C(F)(F)F)c5)c4c3c2)cn1 [Torin 2]
[1]
  cytotoxicity / sensitivity of cells: highly effective

## Cn1c(=O)n(-c2ccc(C(C)(C)C#N)cc2)c2c3cc(-c4cnc5ccccc5c4)ccc3ncc21 [dactolisib]
Canine MM cell; canine MM cells
  cytotoxicity: dose dependent cytotoxicity

## CC(C)n1nc(-c2ccc3oc(N)nc3c2)c2c(N)ncnc21 [sapanisertib]
[2]; Homo sapiens, WM2032, 72 h
  IC50: 10 to 100 nM
[3]; canine MM cells
  cyclin expression (western blot): effective in reducing cyclin B1
  phosphorylation of Bad: inhibited phosphorylation of Bad
[3]; some cell lines
  reciprocal activation of ERK1/2: apparent reciprocal activation of ERK1/2
[3]
  target inhibition in vitro (western blot): inhibited their respective Ras/MAPK and PI3K/Akt/mTOR signal transduction targets
[4]
  tolerability: not well tolerated
[5]; 2.0 mg/Kg alone EOD
  tolerability: well tolerated
[5]; sapanisertib 2.0 mg/Kg daily
  white blood cell counts finding: lymphopenia
[5]; [11]
  Liver hepatocelluar vacuolation, numbers of animals: 2
  Renal tubules scattered isolated necrosis and regeneration, numbers of animals: 5
  Renal tubules zonal cortical degeneration/necrosis, numbers of animals: 1
  Spleen red and white pulp hypocellularity, numbers of animals: 1
[5]; [12]
  Liver hepatocelluar vacuolation, numbers of animals: 1
  Renal tubules zonal cortical degeneration/necrosis, numbers of animals: 1
  Spleen lymphocytolysis, numbers of animals: 5
  Spleen lymphoid and hematopoietic hyperplasia, numbers of animals: 2
  Spleen red and white pulp hypocellularity, numbers of animals: 2
[5]; [13]
  Bone marrow hypocellularity, numbers of animals: 3 ^†
  Liver hepatocelluar vacuolation, numbers of animals: 1
  Renal tubules zonal cortical degeneration/necrosis, numbers of animals: 3
  Spleen red and white pulp hypocellularity, numbers of animals: 2
[5]; [14]
  Bone marrow hypocellularity, numbers of animals: 2
  Liver hepatocelluar vacuolation, numbers of animals: 1
[5]; [15]
  Bone marrow hypocellularity, numbers of animals: 5
  Liver hepatocelluar vacuolation, numbers of animals: 5
  Renal tubules scattered isolated necrosis and regeneration, numbers of animals: 1
  Renal tubules zonal cortical degeneration/necrosis, numbers of animals: 5
  Spleen lymphocytolysis, numbers of animals: 2
  Spleen lymphoid and hematopoietic hyperplasia, numbers of animals: 2
  Spleen red and white pulp hypocellularity, numbers of animals: 5
[5]; [16]
  Renal tubules scattered isolated necrosis and regeneration, numbers of animals: 4
  Spleen lymphocytolysis, numbers of animals: 3
  Spleen lymphoid and hematopoietic hyperplasia, numbers of animals: 3
[6]
  p-ERK level in tumors: increased p-ERK level
[6]; sapanisertib 2.0 mg/Kg oral
  p-AKT, p-S6 and p-4EBP-1 levels in tumors: reduced p-AKT as well as downstream effectors p-S6 and p-4EBP-1 levels
[7]
  intrathoracic metastatic tumor burden: not as effective as trametinib in abating metastasis
[8]
  T1/2 in the presence of trametinib compared to sapanisertib alone: approximately 50%
  change in sapanisertib PK in the presence of trametinib: no significant change
[9]
  tolerability: tolerated with some varying body weight fluctuation
  tumor growth: inhibited compared to vehicle-treated controls initially, but progression became evident over time
mTOR
  selectivity for PI3K: > 100 fold

## CC(=O)Nc1cccc(-n2c(=O)n(C3CC3)c(=O)c3c(Nc4ccc(I)cc4F)n(C)c(=O)c(C)c32)c1 [trametinib]
[1]
  cytotoxicity / sensitivity of cells: sensitive
[2]; human cutaneous melanoma cells, regardless of Ras and NF1 mutation status
  sensitivity of cells: sensitive
[3]; canine MM cells
  Bcl-xl levels: reduced Bcl-xl levels
  cyclin expression (western blot): reduced the expression of cyclins D1 and B1
[3]
  target inhibition in vitro (western blot): inhibited their respective Ras/MAPK and PI3K/Akt/mTOR signal transduction targets
[6]
  p-ERK level in tumors: less compared to vehicle-only treated mice
[7]
  intrathoracic metastatic tumor burden: significantly less metastatic tumor burdens in the thorax compared to control vehicle-treated mice
[9]
  tumor growth: inhibited compared to vehicle-treated controls initially, but progression became evident over time
Canine MM cell; read-out: IC50, inhibiting canine MM cell growth in vitro
  IC50: ~10 nM
[10]
  AUC: 248 ng·h/mL
  Cmax: 8.03 ng/mL
